CSC inhib – blocks cancer stem cells | actives 1.1% (n = 300,000) | cancer stem cell-like cells viability, luminescence | inhibition, % at 7.5 µM; in the data active = inhibition above about 75%; tested in HMLE shEcad cells
Beta apoptosis – blocks beta cell apoptosis. INS-1E cytokine-induced death, ATP luminescence, 48 h; percent of positive-control rescue, neutral wells zero. AID 435005. protection from apoptosis, % (no concentration beside the values). actives 0.8% (n = 300,000);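 active = Every replicate reaches about 75%, or at least half do and their mean reaches it too, limit read from the data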;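 also: 0% = cytokine-treated negative control wells and 100% = positive control rescue; higher means more ATP so stronger rescue from cytokine killing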
Mdm2-MdmX inh – human Mdm2/MdmX binding inhibition; O15151+Q00987; SaOS-2 split-luciferase Mdm2/MdmX complementation, luminescence; inhibition, % at 8 µM; actives 3% (n = 330,000);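 active = inhibition of at least 50% at 8 µM in the primary screen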
Target sequence (O15151 whole entry, looked up): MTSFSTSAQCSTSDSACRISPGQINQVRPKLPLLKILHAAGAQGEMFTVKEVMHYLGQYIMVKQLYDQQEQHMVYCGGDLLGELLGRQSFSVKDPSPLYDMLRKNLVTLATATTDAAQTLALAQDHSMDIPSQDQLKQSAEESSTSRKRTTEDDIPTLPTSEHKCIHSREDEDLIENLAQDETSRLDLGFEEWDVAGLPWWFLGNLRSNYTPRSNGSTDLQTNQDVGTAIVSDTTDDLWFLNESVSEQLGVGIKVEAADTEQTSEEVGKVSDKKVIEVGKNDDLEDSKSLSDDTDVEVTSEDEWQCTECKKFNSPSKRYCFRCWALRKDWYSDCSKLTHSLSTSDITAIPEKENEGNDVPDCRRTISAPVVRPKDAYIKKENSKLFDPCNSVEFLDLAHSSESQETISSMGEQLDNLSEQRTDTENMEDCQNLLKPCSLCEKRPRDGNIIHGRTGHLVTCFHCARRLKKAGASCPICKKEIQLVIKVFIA
Target sequence (Q00987 whole entry, looked up): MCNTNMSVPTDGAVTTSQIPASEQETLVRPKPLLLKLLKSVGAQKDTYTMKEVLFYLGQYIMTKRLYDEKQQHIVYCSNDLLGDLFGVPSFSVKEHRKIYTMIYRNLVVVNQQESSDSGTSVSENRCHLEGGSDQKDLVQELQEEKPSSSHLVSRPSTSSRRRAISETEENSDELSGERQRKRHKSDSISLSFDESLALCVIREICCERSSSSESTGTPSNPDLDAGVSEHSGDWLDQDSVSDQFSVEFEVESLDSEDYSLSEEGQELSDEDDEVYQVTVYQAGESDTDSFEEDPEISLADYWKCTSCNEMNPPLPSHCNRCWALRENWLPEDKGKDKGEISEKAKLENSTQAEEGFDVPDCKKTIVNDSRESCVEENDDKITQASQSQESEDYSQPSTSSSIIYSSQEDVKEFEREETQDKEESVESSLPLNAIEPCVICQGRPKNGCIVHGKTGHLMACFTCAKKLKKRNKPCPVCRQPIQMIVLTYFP
UPR CHOP act – apoptotic UPR (CHOP) activation; CHO-CHOP luciferase reporter, luminescence; percent of tunicamycin response over DMSO baseline; activation, % at 10 µM; actives 0.34% (n = 330,000); AID 449763;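 active = at 10 µM dose, activation of 40% or more, normalized to positive control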;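 also: 100% = tunicamycin at 10 µg/mL and 0% = DMSO alone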
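Test system: CHO-CHOP cells, stable luciferase reporter of PERK-eIF2a-CHOP signalling | Quantity: 500 CHO-CHOP cells per well | Buffer or medium: F12 plus 10% serum | Compound dosing: 10 µM single point, 0.5% DMSO | Schedule: 6 h compound treatment, 37 °C | Signal: Luciferase luminescence | Control set: Tunicamycin high control, DMSO low control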
UPR XBP1 act – activators of adaptive arm of unfolded protein response (XBP1); actives 0.33% (n = 330,000); AID 463104; activation, % at 20 µM; CHO-XBP1 luciferase reporter, IRE1-XBP1 UPR activation, luminescence; percent of tunicamycin response, DMSO as zero;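 active = versus positive control, 20 µM dose yields 30% or more activation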;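 also: 100% = tunicamycin at 10 µg/mL and 0% = DMSO only wells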
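assay system = CHO-XBP1 luciferase reporter cells | amount = 1000 cells/well | buffer or medium = F12 plus 10% FBS | compound dosing = single point, 20 µM final compound, 1% DMSO | incubation = 16-18 h cell attachment at 37 °C, then 6 h compound exposure | detection = Steady-Glo luminescence read | controls = tunicamycin 10 µg/mL and vehicle-only wells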
SKKanGAS inh – blocks kanamycin growth of S. pyogenes SKKanGAS strain. BacTiter-Glo, 6 h. inhibition, % at 7.5 µM. actives 1.3% (n = 300,000). AID 1662;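 active = mean replicate score, as percent of positive control median, at least 50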;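 also: strain carries kanamycin resistance gene driven by streptokinase promoter and grows in 40 µg/ml kanamycin; loss of luminescence reflects streptokinase promoter inhibition or plain growth inhibition; 0% = median of DMSO wells and 100% = positive control at its reference dose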
* hit, by the source's call. This is a sample that favours compounds with a hit; in the whole collection about 4.8% have one here.

What do the screens show for `O=C1C(=O)N(c2ccccn2)C(c2ccc(F)cc2)/C1=C(/O)c1ccc(Br)cc1` (stereo not given)?
CSC inhib: 6; Mdm2-MdmX inh: -10; UPR CHOP act: 2; UPR XBP1 act: 1; SKKanGAS inh: 6

What do the screens show for `Cc1cc(NS(=O)(=O)c2ccc(NC(=O)c3ccc([N+](=O)[O-])c(Cl)c3)cc2)no1`?
CSC inhib: 0; Beta apoptosis: -6; Mdm2-MdmX inh: 25; UPR CHOP act: 0; UPR XBP1 act: -2; SKKanGAS inh: 0

What do the screens show for `Cc1ccc(Cn2c(-c3nonc3N)nc3ccccc32)cc1`?
CSC inhib: -7; Beta apoptosis: 10; Mdm2-MdmX inh: 36; UPR CHOP act: -1; UPR XBP1 act: 0; SKKanGAS inh: -18

How did COc1ccc(Oc2cn[nH]c2-c2ccc(OCC(=O)NN)cc2O)cc1 do in these assays?
Mdm2-MdmX inh: 15; UPR CHOP act: -2; UPR XBP1 act: -1; SKKanGAS inh: 88*

What do the screens show for `O=C(NC(=S)N1CCN(c2ccc(F)cc2)CC1)C12CC3CC(CC(C3)C1)C2`?
CSC inhib: 7; Beta apoptosis: 0; Mdm2-MdmX inh: 4; UPR CHOP act: -1; UPR XBP1 act: -2; SKKanGAS inh: 51*

What do the screens show for `CC1(C)CCCN(C(=O)N2c3ccccc3Sc3ccccc32)C1`?
CSC inhib: 24; Mdm2-MdmX inh: -5; UPR CHOP act: 4; UPR XBP1 act: 0; SKKanGAS inh: 80*

Results for Cc1nc2c(-c3ccccc3)c[nH]n2c(=O)c1Cc1ccccc1 ?
CSC inhib: 13; Beta apoptosis: 39; Mdm2-MdmX inh: 49; UPR CHOP act: 13; UPR XBP1 act: 0; SKKanGAS inh: 71*

Results for COc1ccc2ccc(O)c(CN(C)CC(=O)Nc3ccccc3C(F)(F)F)c2c1 ?
CSC inhib: -26; Beta apoptosis: -2; Mdm2-MdmX inh: 17; UPR CHOP act: 1; UPR XBP1 act: -6; SKKanGAS inh: -3

What do the screens show for `COc1cccc(NC(=O)CCCNC(=O)Cn2cnc3sc(C)c(C)c3c2=O)c1`?
CSC inhib: 4; Beta apoptosis: -3; Mdm2-MdmX inh: 6; UPR CHOP act: 0; UPR XBP1 act: -2; SKKanGAS inh: -2

How did CN(C)S(=O)(=O)c1cccc(N=C2NN=C(c3ccccc3)CS2)c1 do in these assays?
CSC inhib: 17; Beta apoptosis: 91*

How did COC(=O)[C@]1(CC(C)C)N[C@H](c2ccc(SC3CCCCC3)c(OC)c2)[C@@H]2C(=O)N(C)C(=O)[C@@H]21 do in these assays?
CSC inhib: 4; Beta apoptosis: -4; Mdm2-MdmX inh: 11; UPR CHOP act: 2; UPR XBP1 act: -2; SKKanGAS inh: 16

What do the screens show for `CCCn1c(C(CO)Nc2nc(-c3cccc(Br)c3)cs2)nc2ccccc21` (stereo not given)?
CSC inhib: 11; Beta apoptosis: -7; Mdm2-MdmX inh: -33; UPR CHOP act: 2; UPR XBP1 act: 1; SKKanGAS inh: 96*

How did COc1ccc(OC)c(NC(=O)CSc2nnc(-c3cccnc3)s2)c1 do in these assays?
CSC inhib: -21; Beta apoptosis: 99*; Mdm2-MdmX inh: 19; UPR CHOP act: 3; UPR XBP1 act: -3; SKKanGAS inh: -10

How did Cc1ccc(C(=O)N(C)Cc2nc3ccccc3c(=O)[nH]2)cc1NC(=O)c1ccco1 do in these assays?
CSC inhib: -10; Beta apoptosis: 1; Mdm2-MdmX inh: 19; UPR CHOP act: 0; UPR XBP1 act: -4

Results for C=CCN1C(=O)c2ccc(C(=O)N3CCN(S(=O)(=O)c4ccccc4Br)CC3)cc2C1=O ?
CSC inhib: -7; Beta apoptosis: 4; Mdm2-MdmX inh: -2; UPR CHOP act: 3; UPR XBP1 act: 0; SKKanGAS inh: -2

Results for CC1=C(/C=C/C(C)=N\NC(=O)c2ccncc2)C(C)(C)CCC1 ?
CSC inhib: -9; Beta apoptosis: -2; Mdm2-MdmX inh: 18; UPR CHOP act: -1; UPR XBP1 act: -2; SKKanGAS inh: 57*

Results for CC(=O)c1c(C)[nH]c(C(=O)OCc2cccc(Cl)c2)c1C ?
CSC inhib: 24; Beta apoptosis: 75*; Mdm2-MdmX inh: 31; UPR CHOP act: 3; UPR XBP1 act: 0; SKKanGAS inh: 4

Results for CCN(C(=O)CN1C(=O)NC2(CCCc3ccccc32)C1=O)c1ccc(F)cc1 (stereo not given) ?
CSC inhib: -14; Beta apoptosis: 1; Mdm2-MdmX inh: -20; UPR CHOP act: 0; UPR XBP1 act: -2

Results for CCOC(=O)C(CC)n1cnc2c(nnn2-c2ccc(F)cc2)c1=O (stereo not given) ?
CSC inhib: -15; Beta apoptosis: -3; Mdm2-MdmX inh: -19; UPR CHOP act: 0; UPR XBP1 act: -1; SKKanGAS inh: -1

What do the screens show for `CCCOc1ccc(C(=O)C(CN2CCCC2)c2ccccc2)cc1` (stereo not given)?
CSC inhib: 101*; Beta apoptosis: 0; SKKanGAS inh: -2

Results for COc1cccc(-n2c(C)cc(/C=C3/C(=N)N4C(=NC3=O)SN=C4S(C)(=O)=O)c2C)c1 ?
CSC inhib: 10; Beta apoptosis: 1; Mdm2-MdmX inh: -19; UPR CHOP act: 0; UPR XBP1 act: -4; SKKanGAS inh: 69*

Results for NC(=O)C1CCN(c2nc(-c3ccc4c(c3)OCCO4)cs2)CC1 ?
CSC inhib: -12; Beta apoptosis: 0; Mdm2-MdmX inh: -8; UPR CHOP act: 2; UPR XBP1 act: -2

Results for COc1cc(OC)cc(C(=O)NC(C(=O)NNC(=O)c2ccc(C)cc2)C(C)C)c1 (stereo not given) ?
Beta apoptosis: -2; Mdm2-MdmX inh: -2; UPR CHOP act: 1; UPR XBP1 act: -4

Results for CCC/C=C(\CCC)C(NS(=O)(=O)c1ccc(C(F)(F)F)cc1)c1ccccc1 (stereo not given) ?
CSC inhib: 102*; Beta apoptosis: 53; SKKanGAS inh: 71*

How did Cc1cc([N+](=O)[O-])nn1CC(=O)N/N=C/c1ccc(O)cc1O do in these assays?
CSC inhib: 80*; Beta apoptosis: 47; Mdm2-MdmX inh: 31; UPR CHOP act: -3; UPR XBP1 act: -2; SKKanGAS inh: 5

Results for O=C(C[n+]1cc(-c2ccc(Cl)cc2)n2c1CCCCC2)c1ccccc1 ?
CSC inhib: 4; Beta apoptosis: 4; Mdm2-MdmX inh: -10; UPR CHOP act: 3; UPR XBP1 act: 2; SKKanGAS inh: 1

High-throughput results as filed in PubChem.
